Measurements collected from several papers.
Lines come from different studies, so protocols differ.
Ephx2: Bifunctional epoxide hydrolase 2 (Ephx2, Mus musculus, UniProt P34914)
APC: Adenomatous polyposis coli protein (APC, Homo sapiens, UniProt P25054)
AMY1A: Alpha-amylase 1A (AMY1A, Homo sapiens, UniProt P0DUB6)
EGFR C797S/L858R/T790M: Epidermal growth factor receptor (EGFR, Homo sapiens, UniProt P00533, C797S/L858R/T790M)
EGFR: Epidermal growth factor receptor (EGFR, Homo sapiens, UniProt P00533)

Compound | target | test | IC50
O=C(Nc1ccc(-c2ccnc3ccccc23)cc1)C1CCN(S(=O)(=O)c2ccccc2Cl)CC1 | Ephx2 | enzyme activity, inhibitor, fluorescence | 28.6 nM
C=CC(=O)Nc1cc2c(Nc3ccc(OCc4ccccn4)c(Cl)c3)ncnc2cc1OCCN1CCOCC1 | Epidermal growth factor receptor (EGFR, Homo sapiens, UniProt P00533, L858R/T790M) | enzyme activity, inhibitor | 1.5 nM
CC(C)C[C@H](NC(=O)[C@H](Cc1ccc2ccccc2c1)NC(=O)[C@H](CCC(=O)O)NC(=O)c1cccc(F)c1)C(=O)NC1CC1c1ccccc1 (stereo partly drawn) | APC | ligand displacement, FP | 29500 nM
O=C(Nc1ccc(-c2cccc3ncccc23)cc1)C1CCN(S(=O)(=O)c2ccccc2Cl)CC1 | Ephx2 | enzyme activity, inhibitor, fluorescence | 17.2 nM
COc1cc(C(=O)N[C@@H](CCC(=O)O)C(=O)N[C@@H](Cc2ccc3ccccc3c2)C(=O)N[C@@H](CC(C)C)C(=O)NC2CC2c2ccccc2)ccn1 (stereo partly drawn) | APC | ligand displacement, FP | 38900 nM
O=C(Nc1ccc(-c2ccc3ccccc3n2)cc1)C1CCN(S(=O)(=O)c2ccccc2Cl)CC1 | Ephx2 | enzyme activity, inhibitor, fluorescence | 182 nM
OC[C@H]1O[C@@H](Oc2cc3c4c(c2)[C@@H]([C@@H]2c5cc(O)cc6c5[C@@H](c5cc(O)cc(O)c5[C@H]2c2ccc(O)cc2)[C@H](c2ccc(O)cc2)O6)[C@H](c2ccc(O)cc2)c2c(O)cc(O)cc2[C@H]4[C@H](c2ccc(O)cc2)O3)[C@H](O)[C@@H](O)[C@@H]1O | AMY1A | enzyme activity, inhibitor | > 100000 nM
Cc1ncc(CN2CCc3ccccc3C2)c2cc(C(=O)c3ccc4c(c3)OCCO4)oc12 | EGFR C797S/L858R/T790M | enzyme activity, inhibitor, ADP detection | 42.7 nM
CC(C)C[C@H](NC(=O)[C@H](Cc1ccc2ccccc2c1)NC(=O)[C@H](CCC(=O)O)NC(=O)C1N=CN=N1)C(=O)NC1CC1c1ccccc1 (stereo partly drawn) | APC | ligand displacement, FP | 81300 nM
Cc1ccc2c(-c3cc4c(CN5CCN(Cc6ccccn6)CC5)cnc(C)c4o3)cc(=O)oc2c1 | EGFR | enzyme activity, inhibitor, ADP detection | 8.38 nM
Oc1ccc([C@@H]2c3c(O)cc(O)cc3[C@@H]3c4c(cc(O)cc4[C@H]2[C@@H]2c4cc(O)cc5c4[C@@H](c4cc(O)cc(O)c4[C@H]2c2ccc(O)cc2)[C@H](c2ccc(O)cc2)O5)O[C@H]3c2ccc(O)cc2)cc1 | AMY1A | enzyme activity, inhibitor | 33700 nM
Cc1ncc(CN2CCN(Cc3ccccn3)CC2)c2cc(C(=O)c3ccc4c(c3)OCCO4)oc12 | EGFR C797S/L858R/T790M | enzyme activity, inhibitor, ADP detection | 29 nM
COc1ccc2nc3cc(Cl)ccc3c(Nc3cc(CN4CCCC4)c(O)c(CN4CCCC4)c3)c2n1 | Palmitoyl-protein thioesterase 1 (Homo sapiens, UniProt P50897) | enzyme activity, inhibitor | > 125000 nM
CC(C)C[C@H](NC(=O)[C@H](Cc1ccc2ccccc2c1)NC(=O)[C@H](CCC(=O)O)NC(=O)c1ccncc1)C(=O)NC1CC1c1ccccc1 (stereo partly drawn) | APC | ligand displacement, FP | 72400 nM
Cc1c(Cc2ccccc2)c(=O)oc2c(C)c(OCC(=O)NN=Cc3ccccc3)ccc12 | EGFR | enzyme activity, inhibitor, ATP luminescence | 307 nM
